Measurements taken from ChEMBL document CHEMBL3616437, “Thiazole compounds with activity against Cryptococcus gattii and Cryptococcus neoformans in vitro” (Eur J Med Chem, 2015).
The source made the active and inactive calls. No cut-off for these calls is given here.

Columns and labels:
[1] = test system: Cryptococcus gattii species complex; experiment: Ratio of compound MIC for Cryptococcus gattii 1913ER in presence of fluconazole to compound MIC for Cryptococcus gattii 1913ER in absence of fluconazole by checkerboard microtiter test; assay type: functional, Cryptococcus bacillisporus
How it was run: (§1)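 Checkerboard microdilution: eight two-fold dilutions of test compound (0.11 to 15.6 µM) crossed with amphotericin B (0.025 to 3.9 µM, in DMSO) or fluconazole (0.48 to 62.5 µM, in water). Inoculum per CLSI M27-A3 in RPMI-MOPS pH 7.0, 1-5 x10^3 cells/mL. Growth 48 to 72 h. Effective MIC is the combination concentration giving complete inhibition. FICs derived from MICs in combination versus alone.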

[2] = Selectivity index, ratio of IC50 for African green monkey Vero cells to MIC for Cryptococcus gattii ATCC 24065; assay type: toxicity, cell-based
[3] = test system: Cryptococcus gattii species complex; experiment: Ratio of compound MIC for Cryptococcus gattii 196L/03 in presence of fluconazole to compound MIC for Cryptococcus gattii 196L/03 in absence of fluconazole by checkerboard microtiter test; assay type: functional, Cryptococcus bacillisporus; how it was run: as §1
[4] = test system: Cryptococcus gattii species complex; experiment: Ratio of compound MIC for Cryptococcus gattii LMM818 in presence of fluconazole to compound MIC for Cryptococcus gattii LMM818 in absence of fluconazole by checkerboard microtiter test; assay type: functional, Cryptococcus bacillisporus; how it was run: as §1
[5] = test system: Cryptococcus gattii species complex; experiment: Ratio of compound MIC for Cryptococcus gattii 23/10993 in presence of fluconazole to compound MIC for Cryptococcus gattii 23/10993 in absence of fluconazole by checkerboard microtiter test; assay type: functional, Cryptococcus bacillisporus; how it was run: as §1
[6] = test system: Cryptococcus gattii species complex; experiment: Ratio of compound MIC for Cryptococcus gattii ICB181 in presence of fluconazole to compound MIC for Cryptococcus gattii ICB181 in absence of fluconazole by checkerboard microtiter test; assay type: functional, Cryptococcus bacillisporus; how it was run: as §1
Cryptococcus neoformans [7] = experiment: Ratio of compound MIC for Cryptococcus neoformans 96806 in presence of fluconazole to compound MIC for Cryptococcus neoformans 96806 in absence of fluconazole by checkerboard microtiter test; assay type: functional; how it was run: as §1
Cryptococcus neoformans [8] = experiment: Ratio of compound MIC for Cryptococcus neoformans ATCC 62066 in presence of fluconazole to compound MIC for Cryptococcus neoformans ATCC 62066 in absence of fluconazole by checkerboard microtiter test; assay type: functional; how it was run: as §1
Cryptococcus neoformans [9] = experiment: Ratio of compound MIC for Cryptococcus neoformans WP in presence of fluconazole to compound MIC for Cryptococcus neoformans WP in absence of fluconazole by checkerboard microtiter test; assay type: functional; how it was run: as §1
Cryptococcus neoformans [10] = experiment: Ratio of compound MIC for Cryptococcus neoformans VM-MCMMPI in presence of fluconazole to compound MIC for Cryptococcus neoformans VM-MCMMPI in absence of fluconazole by checkerboard microtiter test; assay type: functional; how it was run: as §1
Cryptococcus neoformans [11] = experiment: Ratio of compound MIC for Cryptococcus neoformans 27JF in presence of fluconazole to compound MIC for Cryptococcus neoformans 27JF in absence of fluconazole by checkerboard microtiter test; assay type: functional; how it was run: as §1
Cryptococcus neoformans [12] = experiment: Ratio of compound MIC for Cryptococcus neoformans LMM820 in presence of fluconazole to compound MIC for Cryptococcus neoformans LMM820 in absence of fluconazole by checkerboard microtiter test; assay type: functional; how it was run: as §1
Cryptococcus neoformans [13] = experiment: Ratio of compound MIC for Cryptococcus neoformans ATCC 24067 in presence of fluconazole to compound MIC for Cryptococcus neoformans ATCC 24067 in absence of fluconazole by checkerboard microtiter test; assay type: functional; how it was run: as §1
[14] = test system: Cryptococcus bacillisporus; experiment: Ratio of compound MIC for Cryptococcus gattii ATCC 32608 in presence of amphotericin B to compound MIC for Cryptococcus gattii ATCC 32608 in absence of amphotericin B by checkerboard microtiter test; assay type: functional; how it was run: as §1
[15] = test system: Cryptococcus gattii species complex; experiment: Ratio of compound MIC for Cryptococcus gattii L28/02 in presence of amphotericin B to compound MIC for Cryptococcus gattii L28/02 in absence of amphotericin B by checkerboard microtiter test; assay type: functional, Cryptococcus bacillisporus; how it was run: as §1
[16] = test system: Cryptococcus gattii species complex; experiment: Ratio of compound MIC for Cryptococcus gattii L24/01 in presence of amphotericin B to compound MIC for Cryptococcus gattii L24/01 in absence of amphotericin B by checkerboard microtiter test; assay type: functional, Cryptococcus bacillisporus; how it was run: as §1
[17] = test system: Cryptococcus gattii species complex; experiment: Ratio of compound MIC for Cryptococcus gattii 1913ER in presence of amphotericin B to compound MIC for Cryptococcus gattii 1913ER in absence of amphotericin B by checkerboard microtiter test; assay type: functional, Cryptococcus bacillisporus; how it was run: as §1
Cryptococcus neoformans [18] = experiment: Ratio of compound MIC for Cryptococcus neoformans 28JF in presence of amphotericin B to compound MIC for Cryptococcus neoformans 28JF in absence of amphotericin B by checkerboard microtiter test; assay type: functional; how it was run: as §1
Cryptococcus neoformans [19] = experiment: Ratio of compound MIC for Cryptococcus neoformans 96806 in presence of amphotericin B to compound MIC for Cryptococcus neoformans 96806 in absence of amphotericin B by checkerboard microtiter test; assay type: functional; how it was run: as §1
Cryptococcus neoformans [20] = experiment: Ratio of compound MIC for Cryptococcus neoformans ATCC 62066 in presence of amphotericin B to compound MIC for Cryptococcus neoformans ATCC 62066 in absence of amphotericin B by checkerboard microtiter test; assay type: functional; how it was run: as §1
Cryptococcus neoformans [21] = experiment: Ratio of compound MIC for Cryptococcus neoformans CN31 in presence of amphotericin B to compound MIC for Cryptococcus neoformans CN31 in absence of amphotericin B by checkerboard microtiter test; assay type: functional; how it was run: as §1
Cryptococcus neoformans [22] = experiment: Ratio of compound MIC for Cryptococcus neoformans VM-MCMMPI in presence of amphotericin B to compound MIC for Cryptococcus neoformans VM-MCMMPI in absence of amphotericin B by checkerboard microtiter test; assay type: functional; how it was run: as §1
Cryptococcus neoformans [23] = experiment: Ratio of compound MIC for Cryptococcus neoformans 27JF in presence of amphotericin B to compound MIC for Cryptococcus neoformans 27JF in absence of amphotericin B by checkerboard microtiter test; assay type: functional; how it was run: as §1
Cryptococcus neoformans [24] = experiment: Ratio of compound MIC for Cryptococcus neoformans LMM820 in presence of amphotericin B to compound MIC for Cryptococcus neoformans LMM820 in absence of amphotericin B by checkerboard microtiter test; assay type: functional; how it was run: as §1
Cryptococcus neoformans [25] = experiment: Ratio of compound MIC for Cryptococcus neoformans ATCC 28957 in presence of amphotericin B to compound MIC for Cryptococcus neoformans ATCC 28957 in absence of amphotericin B by checkerboard microtiter test; assay type: functional; how it was run: as §1
Cryptococcus neoformans [26] = experiment: Ratio of compound MIC for Cryptococcus neoformans ATCC 24067 in presence of amphotericin B to compound MIC for Cryptococcus neoformans ATCC 24067 in absence of amphotericin B by checkerboard microtiter test; assay type: functional; how it was run: as §1
Cryptococcus neoformans [27] = experiment: Ratio of compound MIC for Cryptococcus neoformans F10 in presence of amphotericin B to compound MIC for Cryptococcus neoformans F10 in absence of amphotericin B by checkerboard microtiter test; assay type: functional; how it was run: as §1
Cryptococcus gattii [28] = experiment: Ratio of compound MIC for Cryptococcus gattii ATCC 24065 in presence of fluconazole to compound MIC for Cryptococcus gattii ATCC 24065 in absence of fluconazole by checkerboard microtiter test
Cryptococcus gattii [29] = experiment: Ratio of compound MIC for Cryptococcus gattii ATCC 24065 in presence of amphotericin B to compound MIC for Cryptococcus gattii ATCC 24065 in absence of amphotericin B by checkerboard microtiter test
[30] = test system: Cryptococcus gattii species complex; experiment: Antifungal activity against Cryptococcus gattii L27/01 assessed as reduction in ergosterol content at MIC after 24 hrs by spectrophotometric analysis; assay type: functional, organism-based; settings: Cryptococcus bacillisporus
How it was run: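 Pellet washed and weighed, then saponified in 25% ethanolic KOH at 85°C for 1 h. Extracted with water and n-heptane, read at 282 and 230 nm. Ergosterol taken from a standard curve and expressed as % of growth control.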

Compound | fractional inhibitory concentration index (FICI) [1] | fractional inhibitory concentration index (FICI) [3] | fractional inhibitory concentration index (FICI) [4] | fractional inhibitory concentration index (FICI) [5] | fractional inhibitory concentration index (FICI) [6] | fractional inhibitory concentration index (FICI) (Cryptococcus neoformans [7]) | fractional inhibitory concentration index (FICI) (Cryptococcus neoformans [8]) | fractional inhibitory concentration index (FICI) (Cryptococcus neoformans [9]) | fractional inhibitory concentration index (FICI) (Cryptococcus neoformans [10]) | fractional inhibitory concentration index (FICI) (Cryptococcus neoformans [11]) | fractional inhibitory concentration index (FICI) (Cryptococcus neoformans [12]) | fractional inhibitory concentration index (FICI) (Cryptococcus neoformans [13]) | fractional inhibitory concentration index (FICI) [14] | fractional inhibitory concentration index (FICI) [15] | fractional inhibitory concentration index (FICI) [16] | fractional inhibitory concentration index (FICI) [17] | fractional inhibitory concentration index (FICI) (Cryptococcus neoformans [18]) | fractional inhibitory concentration index (FICI) (Cryptococcus neoformans [19]) | fractional inhibitory concentration index (FICI) (Cryptococcus neoformans [20]) | fractional inhibitory concentration index (FICI) (Cryptococcus neoformans [21]) | other results
COc1ccc(-c2csc(N/N=C/C3CCCCC3)n2)cc1 | 2.46 | 2.28 | 1.19 | 2.46 | 4.46 | 1.01 | 3.58 | 2.21 | 4.46 | 4.59 | 4.59 | 3.97 | 2.78 | 2.18 | 2.38 | 1.75 | 1.75 | 1.46 | 2.58 | 2.78 | selectivity ratio [2]: 25.6; fractional inhibitory concentration index (FICI) (Cryptococcus neoformans [22]): 2.16; fractional inhibitory concentration index (FICI) (Cryptococcus neoformans [23]): 2.78; fractional inhibitory concentration index (FICI) (Cryptococcus neoformans [24]): 2.78; fractional inhibitory concentration index (FICI) (Cryptococcus neoformans [25]): 2.07; fractional inhibitory concentration index (FICI) (Cryptococcus neoformans [26]): 2.36; fractional inhibitory concentration index (FICI) (Cryptococcus neoformans [27]): 1.46; fractional inhibitory concentration index (FICI) (Cryptococcus gattii [28]): 2.43; fractional inhibitory concentration index (FICI) (Cryptococcus gattii [29]): 2
C(=N\Nc1nc(-c2ccccc2)cs1)/C1CCCCC1 | 2.09 | 2.47 | 2.47 | 1.47 | 2.58 | 1.76 | 2.04 | 2.47 | 4.47 | 6.8 | 4.24 | 3.59 | 2.58 | 1.34 | 4.87 | 1.47 | 1.38 | 2.67 | 2.47 | 2.47 | fractional inhibitory concentration index (FICI) (Cryptococcus neoformans [22]): 1.47; fractional inhibitory concentration index (FICI) (Cryptococcus neoformans [23]): 2.58; fractional inhibitory concentration index (FICI) (Cryptococcus neoformans [24]): 4.3; fractional inhibitory concentration index (FICI) (Cryptococcus neoformans [25]): 1.09; fractional inhibitory concentration index (FICI) (Cryptococcus neoformans [26]): 2.67; fractional inhibitory concentration index (FICI) (Cryptococcus neoformans [27]): 2.62; fractional inhibitory concentration index (FICI) (Cryptococcus gattii [28]): 1.58; fractional inhibitory concentration index (FICI) (Cryptococcus gattii [29]): 1.72
c1ccc(-c2csc(NN=C3CCCC3)n2)cc1 | 2.45 | 1.84 | 1.59 | 4.23 | 4.58 | 1.01 | 2.46 | 2.46 | 4.21 | 3.33 | 4.46 | 4.46 | 1.7 | 2.66 | 2.16 | 1.04 | 2.46 | 2.46 | 3.06 | 2.66 | fractional inhibitory concentration index (FICI) (Cryptococcus neoformans [22]): 2.66; fractional inhibitory concentration index (FICI) (Cryptococcus neoformans [23]): 2.66; fractional inhibitory concentration index (FICI) (Cryptococcus neoformans [24]): 2.66; fractional inhibitory concentration index (FICI) (Cryptococcus neoformans [25]): 2.22; fractional inhibitory concentration index (FICI) (Cryptococcus neoformans [26]): 1.46; fractional inhibitory concentration index (FICI) (Cryptococcus neoformans [27]): 2.58; fractional inhibitory concentration index (FICI) (Cryptococcus gattii [28]): 3.71; fractional inhibitory concentration index (FICI) (Cryptococcus gattii [29]): 1.2
C[C@@H]1[C@H](O)[C@@H](C)/C=C/C=C/C=C/C=C/C=C/C=C/C=C/[C@H](O[C@@H]2O[C@H](C)[C@@H](O)[C@H](N)[C@@H]2O)C[C@@H]2O[C@](O)(C[C@@H](O)C[C@@H](O)[C@H](O)CC[C@@H](O)C[C@@H](O)CC(=O)O[C@H]1C)C[C@H](O)[C@H]2C(=O)O [AMPHOTERICIN B] | – | – | – | – | – | – | – | – | – | – | – | – | – | – | – | – | – | – | – | – | Activity [30]: inactive
COc1ccc(-c2csc(N/N=C(\C)CCO)n2)cc1 | 2.47 | 1.95 | 2.32 | 2.28 | 1.99 | 2.01 | 2.3 | 2.32 | 4.33 | 7.44 | 2.1 | 1.92 | 3.14 | 2.78 | 4.98 | 2.78 | 2.58 | 2.78 | 2.58 | 4.98 | selectivity ratio [2]: 222; fractional inhibitory concentration index (FICI) (Cryptococcus neoformans [22]): 1.58; fractional inhibitory concentration index (FICI) (Cryptococcus neoformans [23]): 2.67; fractional inhibitory concentration index (FICI) (Cryptococcus neoformans [24]): 2.58; fractional inhibitory concentration index (FICI) (Cryptococcus neoformans [25]): 1.98; fractional inhibitory concentration index (FICI) (Cryptococcus neoformans [26]): 2.78; fractional inhibitory concentration index (FICI) (Cryptococcus neoformans [27]): 2.47; Activity [30]: inactive; fractional inhibitory concentration index (FICI) (Cryptococcus gattii [28]): 0.88; fractional inhibitory concentration index (FICI) (Cryptococcus gattii [29]): 2.98
OC(Cn1cncn1)(Cn1cncn1)c1ccc(F)cc1F [FLUCONAZOLE] | – | – | – | – | – | – | – | – | – | – | – | – | – | – | – | – | – | – | – | – | selectivity ratio [2]: 7.87; Activity [30]: Active
